Measured values from ChEMBL document CHEMBL1121742, “Synthesis and antibacterial activity of some ester, amides, and hydrazides of 3-carboxyrifamycin S. Relationship between structure and activity of ansamycins” (1981).
In brackets after ≈: the same amount, converted by molar mass.

Legend:
Escherichia coli [1] = assay: Minimum inhibitory concentration of compound tested for antibacterial activity against Escherichia coli ML/35; type: functional
Summary of the method: (§1)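 MIC by serial dilution in liquid medium in test tubes. Medium was brain-heart infusion and the inoculum was 10⁶ cells/mL. Tubes were incubated at 35 °C for 24 h. MIC was taken as the lowest antibiotic concentration preventing visible growth.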

Klebsiella pneumoniae [2] = assay: Minimum inhibitory concentration of compound tested for antibacterial activity against Klebsiella pneumoniae ottaviani; type: functional; summary of the method: as §1
Salmonella paratyphi = assay: Minimum inhibitory concentration of compound tested for antibacterial activity against Salmonella paratyphi BO 248 K(Sclavo); type: functional, Salmonella enterica subsp. enterica serovar Paratyphi A; conditions: Salmonella enterica
Staphylococcus aureus = assay: Minimum inhibitory concentration of compound tested for antibacterial activity against Staphylococcus aureus 209 P(FDA); type: functional; summary of the method: as §1
Escherichia coli [3] = assay: Minimum inhibitory concentration of compound tested for antibacterial activity against Escherichia coli ML/35; 25-50; type: functional; summary of the method: as §1
Klebsiella pneumoniae [4] = assay: Minimum inhibitory concentration of compound tested for antibacterial activity against Klebsiella pneumoniae ottaviani; 25-50; type: functional; summary of the method: as §1

SMILES	MIC (Escherichia coli [1]) [µg/mL]	MIC (Klebsiella pneumoniae [2]) [µg/mL]	MIC (Salmonella paratyphi) [µg/mL]	MIC (Staphylococcus aureus) [µg/mL]	MIC (Escherichia coli [3]) [µg/mL]	MIC (Klebsiella pneumoniae [4]) [µg/mL]
COC1/C=C/OC2(C)Oc3c(C)c(O)c4c(c3C2=O)C(=O)C(C(=O)NN(C)C)=C(NC(=O)/C(C)=C\C=C\C(C)C(O)C(C)C(O)C(C)C(OC(C)=O)C1C)C4=O (stereo unspecified)	> 50	> 50	> 50	< 0.005	–	–
COC1/C=C/OC2(C)Oc3c(C)c(O)c4c(c3C2=O)C(=O)C(C(=O)OCC(O)CO)=C(NC(=O)/C(C)=C\C=C\C(C)C(O)C(C)C(O)C(C)C(OC(C)=O)C1C)C4=O (stereo unspecified)	> 50	> 50	> 50	~0.5 (≈ 0.614 µM)	–	–
COC1/C=C/OC2(C)Oc3c(C)c(O)c4c(c3C2=O)C(=O)C(C(=O)N(C)C)=C(NC(=O)/C(C)=C\C=C\C(C)C(O)C(C)C(O)C(C)C(OC(C)=O)C1C)C4=O (stereo unspecified)	> 50	> 50	> 50	0.025 (≈ 0.0326 µM)	–	–
CO[C@H]1/C=C/O[C@@]2(C)Oc3c(C)c(O)c4c(O)c(cc(O)c4c3C2=O)NC(=O)/C(C)=C\C=C\[C@H](C)[C@H](O)[C@@H](C)[C@@H](O)[C@@H](C)[C@H](OC(C)=O)[C@@H]1C [RIFAMYCIN]	100 (≈ 143 µM)	100 (≈ 143 µM)	100 (≈ 143 µM)	< 0.005	–	–
COC1/C=C/OC2(C)Oc3c(C)c(O)c4c(c3C2=O)C(=O)C(C(=O)N2CCN(C)CC2)=C(NC(=O)/C(C)=C\C=C\C(C)C(O)C(C)C(O)C(C)C(OC(C)=O)C1C)C4=O (stereo unspecified)	> 50	> 50	> 50	0.1 (≈ 0.122 µM)	–	–
CO[C@H]1/C=C/O[C@@]2(C)Oc3c(C)c(O)c4c(O)c(c(/C=N/N5CCN(C)CC5)c(O)c4c3C2=O)NC(=O)/C(C)=C\C=C\[C@H](C)[C@H](O)[C@@H](C)[C@@H](O)[C@@H](C)[C@H](OC(C)=O)[C@@H]1C [RIFAMPIN]	6 (≈ 7.29 µM)	25 (≈ 30.4 µM)	12 (≈ 14.6 µM)	~0.025 (≈ 0.0304 µM)	–	–
COC(=O)C1=C2NC(=O)/C(C)=C\C=C\C(C)C(O)C(C)C(O)C(C)C(OC(C)=O)C(C)C(OC)/C=C/OC3(C)Oc4c(C)c(O)c(c(c4C3=O)C1=O)C2=O (stereo unspecified)	–	–	~50 (≈ 66.3 µM)	0.05 (≈ 0.0663 µM)	25 (≈ 33.2 µM)	25 (≈ 33.2 µM)
COC1/C=C/OC2(C)Oc3c(C)c(O)c4c(c3C2=O)C(=O)C(C(=O)Nc2ccc(Br)cc2)=C(NC(=O)/C(C)=C\C=C\C(C)C(O)C(C)C(O)C(C)C(OC(C)=O)C1C)C4=O (stereo unspecified)	> 50	> 50	> 50	0.1 (≈ 0.112 µM)	–	–
COC1/C=C/OC2(C)Oc3c(C)c(O)c4c(c3C2=O)C(=O)C(C(=O)N(C)N2CCCCC2)=C(NC(=O)/C(C)=C\C=C\C(C)C(O)C(C)C(O)C(C)C(OC(C)=O)C1C)C4=O (stereo unspecified)	> 50	> 50	> 50	~0.03 (≈ 0.0359 µM)	–	–
